Measured values pooled from the literature.
Protocols differ between the studies behind these lines.

C=CC(=O)NC1CCN(c2ncc3ncnc(Nc4ccc(Oc5ccc6c(c5)ncn6C)c(C)c4)c3n2)CC1
EC50 (PANC-1; cell growth or viability): 1800 nM

CN(C)c1ccc(-c2c(C(N)=S)c(N)n(N)c(=O)c2C#N)cc1
inhibition zone (Saccharomyces cerevisiae; microbial growth, well diffusion; ATCC9763; 500 µg/mL): 14 mm

O=C(NC(=S)Nc1cccc(O)c1)c1cccs1
IC50 (Leishmania tropica; parasite growth, resazurin; promastigote): 480 nM

N#Cc1c(-c2ccc(OCc3ccccc3)cc2)c(C(N)=O)c(N)n(N)c1=O
inhibition zone (Saccharomyces cerevisiae; microbial growth, well diffusion; ATCC9763; 500 µg/mL): 16 mm

Nc1ccc(/C=C/C(=O)NCc2cc3cc(-c4ccc(C(=O)N5CCC(F)(F)CC5)cc4)cc(-c4ccc(F)cc4)c3o2)cn1
IC50 (PANC-1; cell growth or viability, CCK-8; 72 h): > 20000 nM

CCCCCCCCCCCCCCCCOP(=O)([O-])OCC[N+](C)(C)C
IC50 (Leishmania tropica; parasite growth, resazurin; promastigote): 2120 nM

Nc1ccc(/C=C/C(=O)N2CCc3c(oc4c(-c5ccc(F)cc5)cc(-c5ccc(C(=O)N6CCOCC6)nn5)cc34)C2)cn1
IC50 (PANC-1; cell growth or viability, CCK-8; 72 h): > 20000 nM

N#Cc1c(-c2ccc(OCc3ccccc3)cc2)c(C(N)=S)c(N)n(N)c1=O
inhibition zone (Saccharomyces cerevisiae; microbial growth, well diffusion; ATCC9763; 500 µg/mL): 17 mm

O=C(NC(=S)Nc1ccccc1O)c1ccco1
IC50 (Leishmania tropica; parasite growth, resazurin; promastigote): 4190 nM

N#Cc1c(-c2ccc(Cl)cc2Cl)c(C(N)=S)c(N)n(N)c1=O
inhibition zone (Saccharomyces cerevisiae; microbial growth, well diffusion; ATCC9763; 500 µg/mL): 11 mm

COc1ccc(Cc2[nH]/c(=N/C(=O)C34CC5CC(CC(C5)C3)C4)n(C)c2-c2ccc(OC(=O)c3ccccc3)c(OC)c2)cc1
IC50 (Hepatitis B virus; viral replication, inhibitor; HePAD38): 9820 nM

Cc1c(C(=O)O)ccc2c3n(nc12)[C@@H]1[C@H](C3)N(CC2CC2)[C@@]2(C(=O)Nc3cc(Cl)ccc32)[C@H]1c1cccc(Cl)c1F
IC50 (NUGC-4; cell growth or viability, resazurin): 12 nM
